# Measured values: ChEMBL document CHEMBL4613315, “Design of First-in-Class Dual EZH2/HDAC Inhibitor: Biochemical Activity and Biological Evaluation in Cancer Cells” (ACS Med Chem Lett, 2020)
# Active and inactive are the calls of the source. No cut-off for these calls is given here.
# How the values were obtained:
# [1] = Cytotoxicity against human RH4 cells assessed as combinational index measured at fraction affected value of 0.63 in presence of vorinostat at 50 uM incubated for 72 hrs by CellTiter-Glo Luminescent cell viability assay; assay type: functional
# How it was run: (§1)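 Viability after 72 h of single-agent or combined treatment with the HDAC inhibitor (0.05–0.25 μM) and the EZH2 inhibitor. EZH2 inhibitor range: U937 5–25 μM; RH4 10–50 μM. Synergy was assessed by combination index and isobologram analysis.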
# [2] = molecular target: T1, Protein deacetylase HDAC6 (Homo sapiens) (UniProt Q9UBN7); assay: Inhibition of HDAC6 in human RH4 cells assessed as acetylated alpha-tubulin level at 50 uM in presence of vorinostat incubated for 72 hrs by Western blot analysis (reference value: 1); assay type: cell-based
# T1 sequence (whole entry): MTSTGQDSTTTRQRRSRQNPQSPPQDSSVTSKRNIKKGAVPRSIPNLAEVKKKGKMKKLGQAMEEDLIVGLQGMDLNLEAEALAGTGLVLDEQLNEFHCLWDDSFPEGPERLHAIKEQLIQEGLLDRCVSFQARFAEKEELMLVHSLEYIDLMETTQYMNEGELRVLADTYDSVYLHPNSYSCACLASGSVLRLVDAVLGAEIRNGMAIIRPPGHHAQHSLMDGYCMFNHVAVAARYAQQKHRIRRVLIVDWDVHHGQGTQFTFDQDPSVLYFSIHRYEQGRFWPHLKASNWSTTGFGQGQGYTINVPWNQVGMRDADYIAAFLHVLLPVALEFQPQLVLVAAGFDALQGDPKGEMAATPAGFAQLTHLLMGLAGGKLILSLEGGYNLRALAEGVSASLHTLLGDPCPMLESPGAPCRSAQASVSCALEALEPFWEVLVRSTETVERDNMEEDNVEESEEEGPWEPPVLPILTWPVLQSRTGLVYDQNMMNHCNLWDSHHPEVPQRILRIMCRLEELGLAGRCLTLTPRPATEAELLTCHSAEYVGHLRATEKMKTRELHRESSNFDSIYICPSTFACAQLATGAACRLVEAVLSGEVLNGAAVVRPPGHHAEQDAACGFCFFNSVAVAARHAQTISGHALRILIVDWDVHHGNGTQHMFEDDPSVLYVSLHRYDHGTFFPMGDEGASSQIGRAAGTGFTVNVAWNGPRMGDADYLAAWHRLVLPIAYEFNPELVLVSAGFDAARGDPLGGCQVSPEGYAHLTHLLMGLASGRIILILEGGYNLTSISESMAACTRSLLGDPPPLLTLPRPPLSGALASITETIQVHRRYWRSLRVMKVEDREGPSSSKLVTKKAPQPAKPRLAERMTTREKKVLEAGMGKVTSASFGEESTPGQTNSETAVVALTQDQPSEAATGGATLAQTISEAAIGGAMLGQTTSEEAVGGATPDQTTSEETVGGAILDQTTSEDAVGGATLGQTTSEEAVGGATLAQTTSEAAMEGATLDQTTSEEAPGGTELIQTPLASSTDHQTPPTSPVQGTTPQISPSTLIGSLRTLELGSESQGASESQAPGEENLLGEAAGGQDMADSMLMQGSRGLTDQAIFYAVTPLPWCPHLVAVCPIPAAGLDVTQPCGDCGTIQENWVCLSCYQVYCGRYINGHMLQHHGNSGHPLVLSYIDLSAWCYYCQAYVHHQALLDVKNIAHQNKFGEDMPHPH
# How it was run: (§2)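 RH4 cells co-treated with EZH2 inhibitor at 50 μM plus HDAC inhibitor at 0.15 μM; Western blot after 72 or 96 h for H3K27me3 or acetyl-tubulin, vinculin loading control; densitometry normalized to loading control then DMSO vehicle.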
# [3] = molecular target: T1, Protein deacetylase HDAC6 (Homo sapiens); assay: Inhibition of HDAC6 in human RH4 cells assessed as acetylated alpha-tubulin level at 50 uM incubated for 72 hrs by Western blot analysis; assay type: cell-based
# [4] = molecular target: T2, Histone-lysine N-methyltransferase EZH2 (Homo sapiens, UniProt Q15910); assay: Inhibition of EZH2 in human RH4 cells assessed as H3K27me3 level at 50 uM in presence of vorinostat incubated for 72 hrs by Western blot analysis (reference value: 1); assay type: cell-based; how it was run: as §2
# T2 sequence (Q15910 whole entry, looked up): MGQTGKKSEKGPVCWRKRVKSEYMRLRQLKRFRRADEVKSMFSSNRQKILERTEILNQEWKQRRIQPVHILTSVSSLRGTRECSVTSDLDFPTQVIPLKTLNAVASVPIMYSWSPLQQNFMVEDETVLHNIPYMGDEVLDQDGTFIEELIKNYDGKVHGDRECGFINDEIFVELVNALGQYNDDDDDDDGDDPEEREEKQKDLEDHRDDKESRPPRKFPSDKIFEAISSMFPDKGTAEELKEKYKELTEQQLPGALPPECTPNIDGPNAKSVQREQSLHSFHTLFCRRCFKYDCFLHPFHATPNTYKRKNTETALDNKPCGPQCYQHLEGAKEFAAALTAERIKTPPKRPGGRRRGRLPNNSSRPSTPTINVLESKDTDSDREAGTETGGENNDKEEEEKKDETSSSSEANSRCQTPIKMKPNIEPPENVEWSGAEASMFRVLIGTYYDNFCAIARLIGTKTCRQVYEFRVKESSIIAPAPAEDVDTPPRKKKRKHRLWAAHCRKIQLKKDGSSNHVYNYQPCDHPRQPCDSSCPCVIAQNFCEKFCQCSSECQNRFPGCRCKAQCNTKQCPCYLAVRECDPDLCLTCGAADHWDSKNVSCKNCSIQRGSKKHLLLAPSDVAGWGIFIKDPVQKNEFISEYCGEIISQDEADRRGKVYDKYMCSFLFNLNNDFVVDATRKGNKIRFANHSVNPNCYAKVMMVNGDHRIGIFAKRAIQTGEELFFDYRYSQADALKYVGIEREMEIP
# [5] = Cytotoxicity against human RH4 cells assessed as reduction in cell viability at 50 uM incubated for 72 hrs by CellTiter-Glo Luminescent cell viability assay relative to control; assay type: functional; settings: Rh4, 72 h
# [6] = Cytotoxicity against human RH4 cells assessed as combinational index measured at fraction affected value of 0.27 in presence of vorinostat at 10 uM incubated for 72 hrs by CellTiter-Glo Luminescent cell viability assay; assay type: functional; how it was run: as §1
# [7] = molecular target: T2, Histone-lysine N-methyltransferase EZH2; assay: Inhibition of EZH2 in human RH4 cells assessed as H3K27me3 level at 50 uM incubated for 96 hrs by Western blot analysis; assay type: cell-based
# [8] = molecular target: T2, Histone-lysine N-methyltransferase EZH2; assay: Inhibition of EZH2 in human RH4 cells assessed as H3K27me3 level at 50 uM incubated for 72 hrs by Western blot analysis; assay type: cell-based
# [9] = Cell cycle arrest in human RH4 cells assessed as G2/M accumulation at 28 uM incubated for 72 hrs by propidium iodide staining based flow cytometry (reference value: 18.9 %); assay type: functional
# U-87MG ATCC = assay: Upregulation of snail in human U87 cells at 5 to 25 uM incubated for 24 hrs by Western blot analysis; assay type: functional, cell-based
# How it was run: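 U87 glioblastoma cells exposed for 24 h at 5, 10 and 25 μM, with DMSO vehicle as control. Snail and E-cadherin protein levels were read by Western blot, with tubulin as the loading control.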
# [10] = Cytotoxicity against human RH4 cells assessed as reduction in cell viability at 20 uM incubated for 96 hrs by CellTiter-Glo Luminescent cell viability assay relative to control; assay type: functional; settings: Rh4, 96 h
# How it was run: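 Viability of U937 (5–25 μM) and RH4 (5–35 μM) cells after 48, 72 and 96 h of treatment at increasing concentrations.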
# [11] = Induction of apoptosis in human RH4 cells assessed as early apoptotic cells at 14 uM incubated for 72 hrs by annexin V-FITC staining based flow cytometry (reference value: 10.8 %); assay type: functional
# SK-N-SH = assay: Cytotoxicity against human SK-N-SH cells assessed as reduction in cell viability incubated for 72 hrs by CellTiter-Glo Luminescent cell viability assay; assay type: functional, cell-based
# How it was run: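 Antiproliferative IC50 after 72 h of treatment. Values are means of three independent experiments, each measured in triplicate, ± SD.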
# [12] = Induction of apoptosis in human RH4 cells assessed as late apoptotic cells at 14 uM incubated for 72 hrs by annexin V-FITC staining based flow cytometry (reference value: 2.1 %); assay type: functional
# [13] = Cell cycle arrest in human RH4 cells assessed as G2/M accumulation at 14 uM incubated for 72 hrs by propidium iodide staining based flow cytometry (reference value: 18.9 %); assay type: functional
# [14] = Induction of apoptosis in human RH4 cells assessed as necrotic cells at 14 uM incubated for 72 hrs by annexin V-FITC staining based flow cytometry (reference value: 0.4 %); assay type: functional
# Histone deacetylase 4 = Histone deacetylase 4 (Homo sapiens, UniProt P56524); assay: Inhibition of human recombinant HDAC4 using AMC-K(TFA)GL as substrate by fluorescence based assay
# Chain of Histone deacetylase 4 (P56524 whole entry): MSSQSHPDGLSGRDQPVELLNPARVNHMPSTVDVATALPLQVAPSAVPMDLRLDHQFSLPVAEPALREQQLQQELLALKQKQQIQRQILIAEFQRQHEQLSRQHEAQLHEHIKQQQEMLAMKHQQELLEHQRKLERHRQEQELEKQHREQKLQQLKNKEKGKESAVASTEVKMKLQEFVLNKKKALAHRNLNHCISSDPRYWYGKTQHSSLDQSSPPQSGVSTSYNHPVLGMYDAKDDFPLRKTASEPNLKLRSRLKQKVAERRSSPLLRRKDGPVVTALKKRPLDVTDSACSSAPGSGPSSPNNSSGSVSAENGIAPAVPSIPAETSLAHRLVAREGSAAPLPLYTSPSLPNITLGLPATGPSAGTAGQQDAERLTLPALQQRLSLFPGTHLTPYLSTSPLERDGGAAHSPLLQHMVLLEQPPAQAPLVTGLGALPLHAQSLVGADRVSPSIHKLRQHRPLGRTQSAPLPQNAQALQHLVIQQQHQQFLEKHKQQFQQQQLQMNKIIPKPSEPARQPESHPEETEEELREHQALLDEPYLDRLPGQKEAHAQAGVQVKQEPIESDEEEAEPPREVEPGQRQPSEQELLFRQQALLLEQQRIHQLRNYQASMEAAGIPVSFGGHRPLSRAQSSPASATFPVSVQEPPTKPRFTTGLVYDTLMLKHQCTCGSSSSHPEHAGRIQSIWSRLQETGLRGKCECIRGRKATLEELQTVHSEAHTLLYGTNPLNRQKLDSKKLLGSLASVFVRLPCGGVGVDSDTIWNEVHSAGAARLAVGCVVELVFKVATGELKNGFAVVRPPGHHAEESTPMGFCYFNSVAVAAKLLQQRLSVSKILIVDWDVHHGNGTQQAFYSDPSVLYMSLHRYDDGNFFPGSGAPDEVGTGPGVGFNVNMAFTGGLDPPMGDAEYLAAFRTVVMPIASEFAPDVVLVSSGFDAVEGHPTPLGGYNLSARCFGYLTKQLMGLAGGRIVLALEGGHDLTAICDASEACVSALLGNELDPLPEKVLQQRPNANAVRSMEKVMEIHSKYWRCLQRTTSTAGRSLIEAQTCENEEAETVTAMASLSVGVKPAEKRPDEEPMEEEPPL
# [15] = Cell cycle arrest in human RH4 cells assessed as G0/G1 accumulation at 28 uM incubated for 72 hrs by propidium iodide staining based flow cytometry (reference value: 46.2 %); assay type: functional
SMILES,CI [1],fold change (FC) [2],fold change (FC) [3],fold change (FC) [4],inhibition at 50 µM [5] [%],CI [6],fold change (FC) [7],fold change (FC) [8],Activity [9] [%],Activity (U-87MG ATCC),inhibition at 20 µM [10] [%],Activity [11] [%],IC50 (SK-N-SH) [µM],Activity [12] [%],Activity [13] [%],Activity [14] [%],IC50 (Histone deacetylase 4) [µM],Activity [15] [%]
Cc1cc(C)c(CNC(=O)c2cc(C)n(-c3ccccc3)c2C)c(=O)[nH]1,0.54,2.4,0.6,0.02,> 30,0.64,0.3,0.3,,,,,,,,,,
Cc1cc(C)c(CNC(=O)c2cc(C)n(-c3cccc(NC(=O)CCCCCCC(=O)NO)c3)c2C)c(=O)[nH]1,,,,,,,,,6.4,inactive,> 60,13.8,25,3.2,16.1,0.4,36.8,44.9
